Published values from different studies.
Protocols differ between the studies behind these lines.

`NCc1cc2c(cc1F)C(=O)N(C1CCC(=O)NC1=O)C2` (stereo not drawn) has a concentration of 85.3 ng/mL (male CD-1 mouse, plasma; oral, 10 mg/kg, 40.2 min).
With `Cc1nc2ccc(OCc3ccc(C(F)(F)F)cc3)cc2[nH]1` the concentration was 2.9 ng/g (male BALB/c mouse, brain; intravenous, 1 mg/kg, 72 h).
`CC(C)(C)S(=O)(=O)c1cc2c(Nc3ccc4scnc4c3)ncnc2cc1OCCOP(=O)(O)O` has a concentration of 1150 ng/mL (BALB/c mouse, plasma; oral, 10 mg/kg, 30 min).
`O=C1CCC(N2Cc3cc(C4CCN(Cc5ccccc5)CC4)ccc3C2=O)C(=O)N1` (stereo not drawn) has a concentration of 136 ng/mL (male CD-1 mouse, plasma; intravenous, 1 mg/kg, 15 min).
For `CC1(C)NC(=O)N(c2ccc(F)c(S(C)(=O)=O)c2)C1=O`, the concentration was 130 ng/mL (male Swiss mouse, plasma; oral, 100 mg/kg, 24 h).
The concentration of `CC(C)n1ncc2c(C(=O)NCC3(C)CNC3)cc(C3CC3)nc21` is reported as 1230 ng/mL (female BALB/c mouse, plasma; intraperitoneal, 50 mg/kg, 4 h).
With `CC1(C)NC(=O)N(c2ccc(F)c(Br)c2)C1=O` the concentration was 12500 ng/mL (male Swiss mouse, plasma; oral, 100 mg/kg, 24 h).
For `CC(C)c1cc(C(=O)NCCN)c2cnn(C(C)C)c2n1`, the concentration was 2860 ng/mL (female BALB/c mouse, plasma; intraperitoneal, 50 mg/kg, 1 h).
`Cc1ccc2c(c1)C(=O)[C@]1(O)CCN(c3ccc4nc(C)ccc4c3)C1=N2` has a concentration of 3.7 µM (mouse, brain; subcutaneous, 10 mg/kg, 30 min, single dose).
